Values after ≈ are worked out from the molar mass of the structure shown.
Assays:
Assay type in all cases: functional
Staphylococcus aureus [1] = test: Antibacterial activity against methicillin-sensitive Staphylococcus aureus 14-3 after 18 to 24 hrs by two-fold serial dilution method
Procedure, shortened: (§1)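 Twofold serial dilution in agar media against Gram-positive and Gram-negative strains. Plates incubated at 35 °C for 18–24 h. MIC read as the lowest compound concentration giving complete inhibition of bacterial growth.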

Enterococcus faecalis [2] = test: Antibacterial activity against Enterococcus faecalis 14-1 after 18 to 24 hrs by two-fold serial dilution method; procedure, shortened: as §1
Enterococcus faecalis [3] = test: Antibacterial activity against Enterococcus faecalis 14-2 after 18 to 24 hrs by two-fold serial dilution method; procedure, shortened: as §1
Klebsiella pneumoniae [4] = test: Antibacterial activity against Klebsiella pneumoniae 14-2 after 18 to 24 hrs by two-fold serial dilution method; procedure, shortened: as §1
[5] = tested on: Staphylococcus epidermidis; test: Antibacterial activity against methicillin-resistant Staphylococcus epidermidis 14-37 after 18 to 24 hrs by two-fold serial dilution method
Procedure, shortened: (§2)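 Agar media, standard twofold serial dilution. MIC is the lowest concentration giving complete inhibition of bacterial growth after incubation at 35 °C for 18–24 h. Ciprofloxacin and levofloxacin were run as comparators.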

Staphylococcus aureus [6] = test: Antibacterial activity against methicillin-resistant Staphylococcus aureus 14-4 after 18 to 24 hrs by two-fold serial dilution method; procedure, shortened: as §2
Staphylococcus aureus [7] = test: Antibacterial activity against methicillin-sensitive Staphylococcus aureus 14-1 after 18 to 24 hrs by two-fold serial dilution method; procedure, shortened: as §1
Pseudomonas aeruginosa [8] = test: Antibacterial activity against Pseudomonas aeruginosa 14-9 after 18 to 24 hrs by two-fold serial dilution method; procedure, shortened: as §1
Pseudomonas aeruginosa [9] = test: Antibacterial activity against Pseudomonas aeruginosa 14-15 after 18 to 24 hrs by two-fold serial dilution method; procedure, shortened: as §1
Enterococcus faecium [10] = test: Antibacterial activity against Enterococcus faecium 14-6 after 18 to 24 hrs by two-fold serial dilution method; procedure, shortened: as §1
Staphylococcus aureus [11] = test: Antibacterial activity against methicillin-resistant Staphylococcus aureus 14-5 after 18 to 24 hrs by two-fold serial dilution method; procedure, shortened: as §2
[12] = tested on: Staphylococcus epidermidis; test: Antibacterial activity against methicillin-resistant Staphylococcus epidermidis 14-39 after 18 to 24 hrs by two-fold serial dilution method; procedure, shortened: as §2
Pseudomonas aeruginosa [13] = test: Antibacterial activity against Pseudomonas aeruginosa ATCC 27853 after 18 to 24 hrs by two-fold serial dilution method; procedure, shortened: as §1
Klebsiella pneumoniae [14] = test: Antibacterial activity against Klebsiella pneumoniae 14-1 after 18 to 24 hrs by two-fold serial dilution method; procedure, shortened: as §1
[15] = tested on: Staphylococcus epidermidis; test: Antibacterial activity against methicillin-resistant Staphylococcus epidermidis 14-21 after 18 to 24 hrs by two-fold serial dilution method; procedure, shortened: as §2
Escherichia coli [16] = test: Antibacterial activity against Escherichia coli ATCC 25922 after 18 to 24 hrs by two-fold serial dilution method; procedure, shortened: as §1
Klebsiella pneumoniae [17] = test: Antibacterial activity against Klebsiella pneumoniae 14-4 after 18 to 24 hrs by two-fold serial dilution method; procedure, shortened: as §1
Streptococcus pneumoniae = test: Antibacterial activity against methicillin-resistant Streptococcus pneumoniae ATCC 19615 after 18 to 24 hrs by two-fold serial dilution method; procedure, shortened: as §2
Escherichia coli [18] = test: Antibacterial activity against extended-spectrum beta-lactamase producing Escherichia coli 14-2 after 18 to 24 hrs by two-fold serial dilution method; procedure, shortened: as §1
Enterococcus faecium [19] = test: Antibacterial activity against Enterococcus faecium 14-5 after 18 to 24 hrs by two-fold serial dilution method; procedure, shortened: as §1
[20] = tested on: Staphylococcus epidermidis; test: Antibacterial activity against methicillin-sensitive Staphylococcus epidermidis 14-2 after 18 to 24 hrs by two-fold serial dilution method; procedure, shortened: as §1
Klebsiella pneumoniae [21] = test: Antibacterial activity against extended-spectrum beta-lactamase producing Klebsiella pneumoniae 14-19 after 18 to 24 hrs by two-fold serial dilution method; procedure, shortened: as §1
Escherichia coli [22] = test: Antibacterial activity against Escherichia coli 14-1 after 18 to 24 hrs by two-fold serial dilution method; procedure, shortened: as §1
Pseudomonas aeruginosa [23] = test: Antibacterial activity against Pseudomonas aeruginosa 14-14 after 18 to 24 hrs by two-fold serial dilution method; procedure, shortened: as §1
Klebsiella pneumoniae [24] = test: Antibacterial activity against extended-spectrum beta-lactamase producing Klebsiella pneumoniae 14-18 after 18 to 24 hrs by two-fold serial dilution method; procedure, shortened: as §1
[25] = tested on: Staphylococcus epidermidis; test: Antibacterial activity against methicillin-resistant Staphylococcus epidermidis 14-22 after 18 to 24 hrs by two-fold serial dilution method; procedure, shortened: as §2
Pseudomonas aeruginosa [26] = test: Antibacterial activity against Pseudomonas aeruginosa 14-16 after 18 to 24 hrs by two-fold serial dilution method; procedure, shortened: as §1
Klebsiella pneumoniae [27] = test: Antibacterial activity against Klebsiella pneumoniae 14-3 after 18 to 24 hrs by two-fold serial dilution method; procedure, shortened: as §1
Escherichia coli [28] = test: Antibacterial activity against extended-spectrum beta-lactamase producing Escherichia coli 14-1 after 18 to 24 hrs by two-fold serial dilution method; procedure, shortened: as §1
Staphylococcus aureus [29] = test: Antibacterial activity against methicillin-sensitive Staphylococcus aureus 14-4 after 18 to 24 hrs by two-fold serial dilution method; procedure, shortened: as §1
[30] = tested on: Mycobacterium tuberculosis; test: Antimycobacterial activity against Mycobacterium tuberculosis H37Rv ATCC 27294 incubated for 7 days by microplate Alamar Blue assay; conditions: H37Rv ATCC 27294, 168 h
Procedure, shortened: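 Fluorescence read-out. MIC is the lowest concentration that reduces fluorescence by at least 90% relative to the mean of replicate bacterium-only controls. Isoniazid and rifampicin were included as reference drugs.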

Klebsiella pneumoniae [31] = test: Antibacterial activity against extended-spectrum beta-lactamase producing Klebsiella pneumoniae 14-17 after 18 to 24 hrs by two-fold serial dilution method; procedure, shortened: as §1
Escherichia coli [32] = test: Antibacterial activity against Escherichia coli 14-2 after 18 to 24 hrs by two-fold serial dilution method; procedure, shortened: as §1
Staphylococcus aureus [33] = test: Antibacterial activity against Staphylococcus aureus CMCC 26003 after 18 to 24 hrs by two-fold serial dilution method; procedure, shortened: as §1
Enterococcus faecium [34] = test: Antibacterial activity against Enterococcus faecium 14-2 after 18 to 24 hrs by two-fold serial dilution method; procedure, shortened: as §1

Row | SMILES | MIC (Staphylococcus aureus [1]) [µg/mL] | MIC (Enterococcus faecalis [2]) [µg/mL] | MIC (Enterococcus faecalis [3]) [µg/mL] | MIC (Klebsiella pneumoniae [4]) [µg/mL] | MIC [5] [µg/mL] | MIC (Staphylococcus aureus [6]) [µg/mL] | MIC (Staphylococcus aureus [7]) [µg/mL] | MIC (Pseudomonas aeruginosa [8]) [µg/mL] | MIC (Pseudomonas aeruginosa [9]) [µg/mL] | MIC (Enterococcus faecium [10]) [µg/mL] | MIC (Staphylococcus aureus [11]) [µg/mL] | MIC [12] [µg/mL] | MIC (Pseudomonas aeruginosa [13]) [µg/mL] | MIC (Klebsiella pneumoniae [14]) [µg/mL] | MIC [15] [µg/mL] | MIC (Escherichia coli [16]) [µg/mL] | MIC (Klebsiella pneumoniae [17]) [µg/mL] | MIC (Streptococcus pneumoniae) [µg/mL] | MIC (Escherichia coli [18]) [µg/mL] | MIC (Enterococcus faecium [19]) [µg/mL] | other results
1 | CO/N=C1/CN(c2nc3c(cc2F)c(=O)c(C(=O)O)cn3-c2nc(N)c(F)cc2F)CC1(C)CNC1CC1 (stereo not given) | 16 (≈ 30.1 µM) | 128 (≈ 241 µM) | 8 (≈ 15.1 µM) | > 128 | 64 (≈ 120 µM) | 32 (≈ 60.2 µM) | 16 (≈ 30.1 µM) | 128 (≈ 241 µM) | 128 (≈ 241 µM) | 64 (≈ 120 µM) | 32 (≈ 60.2 µM) | 128 (≈ 241 µM) | 128 (≈ 241 µM) | > 128 | 128 (≈ 241 µM) | 16 (≈ 30.1 µM) | > 128 | 4 (≈ 7.53 µM) | > 128 | 128 (≈ 241 µM) | MIC [20]: 128 µg/mL (≈ 241 µM); MIC (Klebsiella pneumoniae [21]): > 128 µg/mL; MIC (Escherichia coli [22]): > 128 µg/mL; MIC (Pseudomonas aeruginosa [23]): > 128 µg/mL; MIC (Klebsiella pneumoniae [24]): > 128 µg/mL; MIC [25]: 32 µg/mL (≈ 60.2 µM); MIC (Pseudomonas aeruginosa [26]): > 128 µg/mL; MIC (Klebsiella pneumoniae [27]): > 128 µg/mL; MIC (Escherichia coli [28]): 128 µg/mL (≈ 241 µM); MIC (Staphylococcus aureus [29]): 8 µg/mL (≈ 15.1 µM); MIC90 [30]: 15.6 µg/mL (≈ 29.4 µM); MIC (Klebsiella pneumoniae [31]): > 128 µg/mL; MIC (Escherichia coli [32]): 128 µg/mL (≈ 241 µM); MIC (Staphylococcus aureus [33]): 0.25 µg/mL (≈ 0.47 µM); MIC (Enterococcus faecium [34]): 64 µg/mL (≈ 120 µM)
2 | CCO/N=C1/CN(c2nc3c(cc2F)c(=O)c(C(=O)O)cn3-c2nc(N)c(F)cc2F)CC1CNC1CC1 (stereo not given) | 32 (≈ 60.2 µM) | 128 (≈ 241 µM) | 4 (≈ 7.53 µM) | 64 (≈ 120 µM) | 64 (≈ 120 µM) | 64 (≈ 120 µM) | 16 (≈ 30.1 µM) | 32 (≈ 60.2 µM) | 128 (≈ 241 µM) | 128 (≈ 241 µM) | 8 (≈ 15.1 µM) | 64 (≈ 120 µM) | 32 (≈ 60.2 µM) | 64 (≈ 120 µM) | 128 (≈ 241 µM) | 4 (≈ 7.53 µM) | > 128 | 16 (≈ 30.1 µM) | > 128 | 32 (≈ 60.2 µM) | MIC [20]: > 128 µg/mL; MIC (Klebsiella pneumoniae [21]): 128 µg/mL (≈ 241 µM); MIC (Escherichia coli [22]): > 128 µg/mL; MIC (Pseudomonas aeruginosa [23]): 128 µg/mL (≈ 241 µM); MIC (Klebsiella pneumoniae [24]): 128 µg/mL (≈ 241 µM); MIC [25]: 32 µg/mL (≈ 60.2 µM); MIC (Pseudomonas aeruginosa [26]): 128 µg/mL (≈ 241 µM); MIC (Klebsiella pneumoniae [27]): 128 µg/mL (≈ 241 µM); MIC (Escherichia coli [28]): 32 µg/mL (≈ 60.2 µM); MIC (Staphylococcus aureus [29]): 32 µg/mL (≈ 60.2 µM); MIC90 [30]: 22 µg/mL (≈ 41.4 µM); MIC (Klebsiella pneumoniae [31]): 128 µg/mL (≈ 241 µM); MIC (Escherichia coli [32]): > 128 µg/mL; MIC (Staphylococcus aureus [33]): 0.125 µg/mL (≈ 0.235 µM); MIC (Enterococcus faecium [34]): 64 µg/mL (≈ 120 µM)

From ChEMBL document CHEMBL3734675, “Synthesis, antimycobacterial and antibacterial activity of fluoroquinolone derivatives containing an 3-alkoxyimino-4-(cyclopropylanimo)methylpyrrolidine moiety” (2015)
